# High-throughput results: PubChem, several laboratories
# Plk1 PBD FP = blocks phosphopeptide binding to human Plk1 polo box domain. P53350. Plk1 PBD phosphopeptide binding, fluorescence polarization. actives 0.13% (n = 97,000). inhibition, %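 (tested at about 20 µM)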. AID 693; in the data active means inhibition above about 34%, passing the limit was not always enough
# Target sequence (P53350 whole entry, looked up, the tested form may be a part): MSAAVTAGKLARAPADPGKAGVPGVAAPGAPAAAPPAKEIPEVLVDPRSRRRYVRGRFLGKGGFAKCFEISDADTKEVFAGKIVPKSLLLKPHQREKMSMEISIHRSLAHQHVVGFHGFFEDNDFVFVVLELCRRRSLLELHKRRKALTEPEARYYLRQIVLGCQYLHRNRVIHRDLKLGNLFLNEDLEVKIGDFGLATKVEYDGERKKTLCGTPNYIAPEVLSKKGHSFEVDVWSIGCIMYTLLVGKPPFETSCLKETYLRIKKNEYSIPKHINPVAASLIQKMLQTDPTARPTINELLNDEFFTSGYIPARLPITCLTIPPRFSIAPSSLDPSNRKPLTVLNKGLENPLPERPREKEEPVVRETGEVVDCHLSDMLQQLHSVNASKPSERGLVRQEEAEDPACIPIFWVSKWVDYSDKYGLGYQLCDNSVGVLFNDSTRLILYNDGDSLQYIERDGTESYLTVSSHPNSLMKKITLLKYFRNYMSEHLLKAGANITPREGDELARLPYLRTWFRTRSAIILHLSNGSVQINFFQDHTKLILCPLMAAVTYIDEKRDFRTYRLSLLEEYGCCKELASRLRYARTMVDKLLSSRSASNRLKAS
# PLK1 kinase inh = inhibitors of human PLK1 kinase | inhibition, % at 10 µM | actives 0.53% (n = 97,000) | P53350 | AID 619 | recombinant PLK1 kinase, TR-FRET peptide phosphorylation;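 active means inhibition of 50% or more in the single-concentration screen; inactive means inhibition below 50%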;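 further: 0% = DMSO max control and 100% = H-89 dihydrochloride min control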
# HEK293 NFkB inh = inhibitors of the PMA/ionomycin-induced NF-kB reporter in HEK293 cells. HEK-293 NF-kB luciferase reporter, luminescence. inhibition, % at 3 µM. actives 0.21% (n = 62,000). AID 465;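 active means inhibition above the mean of all tested compounds plus 3 SD, cut at about 40% in these data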;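 further: 0% = stimulated DMSO wells and 100% = 10 µM reference inhibitor 5653914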
#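 Timing: 1 h pretreatment, 16 h stimulation, 37 °C; system: HEK-293 cells with stable firefly luciferase reporter driven by four HIV NF-kB elements; doses: 3 µM once, 0.30% DMSO; measured by: luciferase luminescence; control set: DMSO and 10 µM reference inhibitor; repeats: single test; reagent: PMA plus ionomycin mix as NF-kB-activating stimulus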
# AP ELISA ortho = alternative pathway complement inhibition, orthogonal assay. Human serum alternative complement pathway, LPS-coated ELISA, C3 deposition; tested in compound mixtures. inhibition, % at 5 µM. actives 0.08% (n = 62,000). AID 1235;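 active means inhibition above 30% in each of the two pooled mixtures holding the compound, so the lower value exceeds 30%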;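 further: 0% = serum in Mg-EGTA without compound and 100% = EDTA serum blank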
#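 Test system – human serum alternative complement pathway, C3 deposition on LPS-coated wells · Buffer or medium – diluted human serum in Mg2+-EGTA GVB++ · Compound dosing – 5 µM each compound, pools of ten, 50 µM per pool · Schedule – 1 h serum-compound exposure at 37 °C · Measured by – Anti-C3 ELISA, OD 450 nm · Read-out basis – percent inhibition of C3 deposition onto LPS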
# HePTP inhibitor = blocks human HePTP tyrosine phosphatase | P35236 | AID 521 | actives 0.64% (n = 110,000) | recombinant HePTP phosphatase activity, OD absorbance | inhibition, % at 20 µM; in the data active means inhibition above about 50%; inconclusive means no clear call, values can overlap the other calls;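 further: plate controls were vehicle for no effect and reference inhibitor for full effect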
# Pyk2 oligo antag = antagonists of human Pyk2 oligomerization; Q14289; Q293 cells, Pyk2 FERM NanoBiT luminescence; hits give low values; z-score (the deposit names both 25 µM and 10 µM); actives 0.83% (n = 99,000);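 active means Z-score of -3 or lower, scaled per plate to the spread of control and sample wells; inactive means z-score above -3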;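 further: negative z-score means lost luminescence so less FERM oligomerization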
# PLK1 confirm = confirmation of human PLK1 kinase inhibitors | AID 744 | shares compounds with PLK1 kinase inh | recombinant PLK1 kinase, TR-FRET peptide phosphorylation | inhibition, % at 10 µM | actives 20% (n = 210);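 active means inhibition at or above 50% in each of two repeat confirmation tests; inconclusive means one repeat below 50% inhibition, the other above; inactive means both repeats at or below 50% inhibition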;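 further: 0% = DMSO max control and 100% = H-89 kinase-blocked min control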
# TR-FRET interf = interferes with the Plk1 assay readout, not true inhibition; shares compounds with PLK1 kinase inh; Plk1 TR-FRET assay interference, compound added post-reaction; inhibition (interference), % at 10 µM; 210 tested, under 10 active; AID 756;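 active means both duplicate runs show 50% or greater inhibition; inconclusive means only one duplicate run shows over 50% inhibition; inactive means both runs show under 50% inhibition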;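 further: 0% = DMSO max control and 100% = H-89 min control inhibited reaction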
# Redox H2O2 DR = counter-screen for Plk1 PBD inhibitors: redox cycling H2O2 generation. EC50, µM. DTT. AID 876. 120 tested, under 10 active. shares compounds with Plk1 PBD FP; call rule not given here
# * marks the source's active call; other numbers are inactive results; ? = inconclusive; / = no result shown. This is a sample that favours compounds with a hit; in the whole collection about 1.5% have one here.
SMILES,Plk1 PBD FP,PLK1 kinase inh,HEK293 NFkB inh,AP ELISA ortho,HePTP inhibitor,Pyk2 oligo antag,others
O=C1C2CCCN2C(c2cccnc2)N1c1ccc(Cl)c(Cl)c1 (centres undefined),20,-7,2,-15,-12,-3.1*,
O=C1NC(=S)N(c2ccc(F)cc2)C(=O)/C1=C/c1ccc(Br)o1,/,/,/,/,104*,/,
CN1C(=O)/C(=C/c2cccn2-c2ccc3ccccc3c2)C(=O)NC1=S,16,-12,/,/,/,-0.39,
COc1ccc(CCNCc2cccc([N+](=O)[O-])c2)cc1OC,/,/,/,/,5,/,
CCCOC1NC(=N[N+](=O)[O-])NC1OCCC (centres undefined),/,/,/,/,4,/,
O=C1NC(=O)N(c2ccc(Cl)cc2)C(=O)/C1=C/c1ccc(Br)o1,/,/,/,/,100*,/,
O=C1NC(=S)N(c2ccccc2)C(=O)/C1=C/c1ccco1,/,/,/,/,102*,/,
O=C1NC(=S)N(c2ccccc2F)C(=O)C1=Cc1ccco1,/,/,/,/,103*,/,
Cc1ccc(C=C2C(=O)NC(=S)N(c3ccccc3F)C2=O)s1,/,/,/,/,11,/,
CCN1C(=O)/C(=C/c2ccoc2)C(=O)NC1=S,/,/,/,/,102*,/,
CC(C)Oc1ccccc1C=C1C(=O)NC(=O)NC1=O,/,/,/,/,-7,/,
CN(C)C(=O)Oc1ccc(-c2nnco2)cc1,-8,78*,11,15,-1,/,PLK1 confirm=-11;TR-FRET interf=-58
CCN1C(=O)/C(=C/c2cccn2C)C(=O)NC1=S,/,/,/,/,100*,/,
CC(C)N1CCN(Cc2ccccc2Br)CC1,/,/,/,/,8,/,
CCCCCn1c(=O)c(C(=O)Nc2ccc(OC)cc2)c(O)c2ccccc21,/,/,/,/,0,/,
CCN1/C(=C\C=C\C2=[N+](CC)c3ccccc3C2(C)C)C(C)(C)c2ccccc21,-77,53*,/,/,/,-3.4*,
CCOc1ccc(-n2c(-c3cccs3)nc3ccccc3c2=O)cc1,/,/,/,/,-14,/,
O=C1C2CCCN2C(c2ccncc2)N1c1ccc(Cl)c(Cl)c1 (centres undefined),1,4,10,11,-2,0.1,
Cc1ccccc1-n1c(O)c(C=C2C=CC=N2)c(=O)[nH]c1=S,/,/,/,/,103*,/,
COc1ccc(N2C(=O)/C(=C/c3ccc(I)o3)C(=O)NC2=S)cc1,/,/,/,/,101*,/,
C=CCN1C(=O)/C(=C\c2cccn2-c2ccc([N+](=O)[O-])cc2)C(=O)NC1=S,/,/,/,/,102*,/,
CCn1nc(-c2cccs2)nc2c(=O)n(C)c(=O)nc1-2,/,/,97*,-5,?,-3.3*,
COc1ccc(N=C(C)c2c(O)n(C3CCCCC3)c(=O)[nH]c2=O)c(OC)c1,-32,-4,17,4,0,-3.4*,
S=C(Nc1cccc2ccccc12)NC1CN2CCC1CC2 (centres undefined),/,/,/,/,7,/,
CCCCn1c(O)c(C(C)=NC(C)c2ccccc2)c(=O)[nH]c1=O (centres undefined),-20,-9,14,-3,2,-3.6*,
SMILES,Plk1 PBD FP,PLK1 kinase inh,HEK293 NFkB inh,AP ELISA ortho,HePTP inhibitor,Pyk2 oligo antag,others
C=CCN1C(=O)NC(=O)/C(=C/c2ccc(-c3cc([N+](=O)[O-])ccc3Cl)o2)C1=O,/,/,/,/,-3,/,
COc1ccc(CN2CCN(C(=O)Cc3ccccc3)CC2)c(OC)c1OC,/,/,/,/,-23,/,
CN1C(=O)NC(=O)/C(=C/c2cc(Br)cc(Cl)c2O)C1=O,/,/,/,/,6,/,
C=CCn1c(O)c(C(CC)=NC(C)c2ccccc2)c(=O)[nH]c1=O (centres undefined),-13,-5,/,/,/,-0.85,
Cc1ccc(-n2c(O)c(C=NCCN3CCOCC3)c(=O)[nH]c2=O)cc1,44*,-34,/,5,-6,-0.05,Redox H2O2 DR=>50
Cc1cccc(-n2c(-c3ccc(Cl)cc3Cl)nc3ccccc3c2=O)n1,/,/,/,/,1,/,
Cc1ccc(S(=O)(=O)N2CCN(/C(N)=N/[N+](=O)[O-])CC2)cc1,/,/,/,/,11,/,
CCOC(=O)CCOCC#CCN(CC)CC,/,/,/,/,-6,/,
COc1ccc(Cn2c(N)c(C(=O)NCc3ccco3)c3nc4ccccc4nc32)cc1,-19,55*,-8,15,7,-1.9,
Nc1c(C(=O)NCc2ccco2)c2nc3ccccc3nc2n1Cc1ccc(F)cc1,5,43,/,23,10,-1.4,
CCCCn1c(O)c(C(CC)=NC(C)c2ccccc2)c(=O)[nH]c1=O (centres undefined),-14,0,/,/,/,-3.8*,
O=C(COc1ccc2ccccc2c1)N1CCN(Cc2ccc([N+](=O)[O-])cc2)CC1,/,/,/,/,6,/,
Cc1cc(C)cc(N2C(=O)NC(=O)/C(=C\c3cccn3-c3ccc(Cl)cc3)C2=O)c1,-34,-6,/,/,/,-3.2*,
O=c1[nH]c(=O)n(CCC2=CCCCC2)c(O)c1C=NCc1cccnc1,10,-5,-4,7,11,-3.2*,
CCc1ccc(N2C(=O)NC(=O)/C(=C/C=C/c3ccco3)C2=O)cc1,/,/,/,/,33,/,
C=CCN1C(=O)/C(=C\C=C\c2ccco2)C(=O)NC1=S,/,/,/,/,102*,/,
COc1ccc(N2C(=O)/C(=C/c3ccc(-c4cc(C(=O)O)ccc4Cl)o3)C(=O)NC2=S)cc1,/,/,/,/,34,/,
